Data: ChEMBL document CHEMBL1926538, “3,5-Disubstituted-thiazolidine-2,4-dione analogs as anticancer agents: design, synthesis and biological characterization” (Eur J Med Chem, 2012)
The source made the active and inactive calls. The calls are words filed in the database; no cut-off is given here.

Assays:
[1] = tested on: U-937; test: Induction of apoptosis in human U937 cells assessed as late apoptotic cells at 10 uM after 6 hrs by annexinV-propidium iodide staining-based flow cytometric analysis (reference value: 13.8%); assay type: functional
[2] = tested on: U-937; test: Induction of apoptosis in human U937 cells assessed as necrotic cells at 10 uM after 3 hrs by annexinV-propidium iodide staining-based flow cytometric analysis (reference value: 2.3%); assay type: functional
[3] = tested on: U-937; test: Induction of apoptosis in human U937 cells assessed as viable cells at 10 uM after 3 hrs by annexinV-propidium iodide staining-based flow cytometric analysis (reference value: 86.3%); assay type: functional; conditions: U-937, 3 h, read-out: Activity
[4] = tested on: U-937; test: Induction of apoptosis in human U937 cells assessed as viable cells at 3 uM after 18 hrs by annexinV-propidium iodide staining-based flow cytometric analysis (reference value: 87.2%); assay type: functional; conditions: U-937, 18 h, read-out: Activity
[5] = tested on: U-937; test: Induction of apoptosis in human U937 cells assessed as viable cells at 3 uM after 6 hrs by annexinV-propidium iodide staining-based flow cytometric analysis (reference value: 80.3%); assay type: functional; conditions: U-937, 6 h, read-out: Activity
[6] = tested on: U-937; test: Antiproliferative activity in human U937 cells assessed as inhibition of DNA synthesis at 10 to 30 uM after 24 hr by [3H]thymidine incorporation assay; assay type: functional, cell-based
Procedure, shortened: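 U937 cells, 2 × 10⁴/well, incubated with compound at various concentrations for 1 h or 24 h in presence of 1 µCi [³H]-thymidine. Cells harvested and counted by liquid scintillation. Incorporation expressed as % inhibition versus control. Significance by one-way ANOVA.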

[7] = target: Tyrosine-protein kinase SYK (Homo sapiens) (UniProt P43405); test: Inhibition of SYK at 10 uM
[8] = target: Serine/threonine-protein kinase Sgk1 (Homo sapiens) (UniProt O00141); test: Inhibition of SGK1 at 10 uM
[9] = target: Rho-associated protein kinase 2 (Homo sapiens) (UniProt O75116); test: Inhibition of ROCK2 at 10 uM
[10] = target: Protein kinase C zeta type (Homo sapiens) (UniProt Q05513); test: Inhibition of PKCzeta at 10 uM
[11] = target: Serine/threonine-protein kinase pim-2 (Homo sapiens) (UniProt Q9P1W9); test: Inhibition of PIM2 at 10 uM
[12] = target: Serine/threonine-protein kinase PAK 2 (Homo sapiens) (UniProt Q13177); test: Inhibition of PAK2 at 10 uM
[13] = Inhibition of P70S6K at 10 uM
[14] = target: Hepatocyte growth factor receptor (Homo sapiens) (UniProt P08581); test: Inhibition of MET at 10 uM
[15] = target: Dual specificity mitogen-activated protein kinase kinase 1 (Homo sapiens) (UniProt Q02750); test: Inhibition of MEK1 at 10 uM
[16] = target: Tyrosine-protein kinase Lyn (Homo sapiens) (UniProt P07948); test: Inhibition of LYN at 10 uM
[17] = target: Interleukin-1 receptor-associated kinase 4 (Homo sapiens) (UniProt Q9NWZ3); test: Inhibition of IRAK4 at 10 uM
[18] = target: Tyrosine-protein kinase Fyn (Homo sapiens) (UniProt P06241); test: Inhibition of FYN at 10 uM
[19] = target: Mitogen-activated protein kinase 1 (Homo sapiens) (UniProt P28482); test: Inhibition of Erk2 at 10 uM
[20] = target: Mitogen-activated protein kinase 3 (Homo sapiens) (UniProt P27361); test: Inhibition of Erk1 at 10 uM
[21] = target: RAF proto-oncogene serine/threonine-protein kinase (Homo sapiens) (UniProt P04049); test: Inhibition of c-Raf at 10 uM
[22] = target: Casein kinase I isoform delta (Homo sapiens) (UniProt P48730); test: Inhibition of Ckld at 10 uM
[23] = target: Serine/threonine-protein kinase Chk1 (Homo sapiens) (UniProt O14757); test: Inhibition of CHK1 at 10 uM
[24] = target: Cyclin-dependent kinase 2 (Homo sapiens) (UniProt P24941); test: Inhibition of CDK2 at 10 uM
[25] = target: Tyrosine-protein kinase BTK (Homo sapiens) (UniProt Q06187); test: Inhibition of BTK at 10 uM
[26] = target: 5'-AMP-activated protein kinase catalytic subunit alpha-2 (Homo sapiens) (UniProt P54646); test: Inhibition of AMPK at 10 uM
[27] = tested on: U-937; test: inhibition of PI3K-mediated 4-EBP1 phosphorylation in human U937 cells 1 to 10 uM after 1 hr by Western blot analysis; assay type: cell-based
Procedure, shortened: (§1)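 Cells in RPMI 1640 with 10% heat-inactivated FBS, 37 °C, 5% CO2; treated in growing medium (DU145 24 h; U937 1 h at 5 × 10⁵/mL). Lysed by sonication in SDS sample buffer with protease inhibitors plus 1 mM orthovanadate and pyrophosphate, boiled 5 min. Blots blocked in 5% milk, primary antibodies 1:1000 overnight at 4 °C, HRP secondary 1:2000, chemiluminescence; α-tubulin loading control.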

[28] = target: RAF proto-oncogene serine/threonine-protein kinase (Homo sapiens) (UniProt P04049); test: Inhibition of Raf-mediated ERK phosphorylation in human DU145 cells at 10 to 20 uM after 24 hrs by Western blot analysis; assay type: cell-based; conditions: DU-145; procedure, shortened: as §1
[29] = tested on: M12; test: Growth inhibition of human M12 cells after 24 hrs by MTS assay; assay type: functional, cell-based
Procedure, shortened: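 Cells in RPMI 1640 with 10% heat-inactivated FBS, seeded 2 × 10⁴ cells/well and exposed 24 h. MTS reagent added, then 1 h further incubation at 37 °C, 5% CO₂. Formazan absorbance read at 490 nm. Viability expressed as percentage of untreated controls.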

[30] = target: RAF proto-oncogene serine/threonine-protein kinase (Homo sapiens) (UniProt P04049); test: Inhibition of raf-mediated MEK phosphorylation in human U937 cells at 3 uM after 1 hr by Western blot analysis; assay type: cell-based; conditions: U-937; procedure, shortened: as §1
[31] = tested on: U-937; test: Cell cycle arrest in human U937 cells assessed as decrease in G1/G0-phase population at 10 uM after 24 hrs by propidium iodide staining-based flow cytometric analysis; assay type: functional
Procedure, shortened: (§2)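 Cells cultured in RPMI 1640 with 10% FBS and treated 24 h at the indicated concentrations. Stained with propidium iodide for 4 h at 4 °C in the dark. Flow cytometry gave the percentage of cells in G₀/G₁, S, G₂/M and sub-G₁ phases.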

[32] = tested on: U-937; test: Cell cycle arrest in human U937 cells assessed as accumulation at S-phase at 10 uM after 24 hrs by propidium iodide staining-based flow cytometric analysis; assay type: functional; procedure, shortened: as §2
[33] = tested on: DU-145; test: Induction of apoptosis in human DU145 cells assessed as early apoptotic cells at 20 uM after 24 hrs by annexinV-propidium iodide staining-based flow cytometric analysis (reference value: 3.8%); assay type: functional
[34] = Induction of apoptosis in human M12 cells assessed as late apoptotic cells at 20 uM after 24 hrs by annexinV-propidium iodide staining-based flow cytometric analysis (reference value: 4.7%); assay type: functional
[35] = Induction of apoptosis in human M12 cells assessed as early apoptotic cells at 20 uM after 24 hrs by annexinV-propidium iodide staining-based flow cytometric analysis (reference value: 13.6%); assay type: functional
[36] = Inhibition of MSK2 at 10 uM

Chain of RAF proto-oncogene serine/threonine-protein kinase (Homo sapiens) (P04049 whole entry, canonical isoform): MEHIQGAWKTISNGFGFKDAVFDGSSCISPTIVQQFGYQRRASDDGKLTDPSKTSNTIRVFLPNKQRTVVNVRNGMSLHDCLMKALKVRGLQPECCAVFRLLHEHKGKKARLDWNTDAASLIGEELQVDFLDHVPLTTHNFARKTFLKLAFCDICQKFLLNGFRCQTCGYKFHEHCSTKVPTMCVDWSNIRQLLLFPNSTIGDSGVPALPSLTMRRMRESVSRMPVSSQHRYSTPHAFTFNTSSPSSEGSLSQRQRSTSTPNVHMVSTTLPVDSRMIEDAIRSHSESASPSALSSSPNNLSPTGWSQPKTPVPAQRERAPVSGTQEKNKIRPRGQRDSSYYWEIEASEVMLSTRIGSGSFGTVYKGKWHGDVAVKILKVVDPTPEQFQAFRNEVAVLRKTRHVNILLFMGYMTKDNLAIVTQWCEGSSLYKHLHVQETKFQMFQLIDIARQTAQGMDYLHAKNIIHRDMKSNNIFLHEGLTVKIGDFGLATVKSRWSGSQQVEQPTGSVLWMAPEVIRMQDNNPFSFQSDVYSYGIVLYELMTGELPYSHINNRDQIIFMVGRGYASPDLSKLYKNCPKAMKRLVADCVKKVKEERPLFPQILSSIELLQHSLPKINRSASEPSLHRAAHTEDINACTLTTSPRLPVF
Chain of Hepatocyte growth factor receptor (Homo sapiens) (P08581 whole entry): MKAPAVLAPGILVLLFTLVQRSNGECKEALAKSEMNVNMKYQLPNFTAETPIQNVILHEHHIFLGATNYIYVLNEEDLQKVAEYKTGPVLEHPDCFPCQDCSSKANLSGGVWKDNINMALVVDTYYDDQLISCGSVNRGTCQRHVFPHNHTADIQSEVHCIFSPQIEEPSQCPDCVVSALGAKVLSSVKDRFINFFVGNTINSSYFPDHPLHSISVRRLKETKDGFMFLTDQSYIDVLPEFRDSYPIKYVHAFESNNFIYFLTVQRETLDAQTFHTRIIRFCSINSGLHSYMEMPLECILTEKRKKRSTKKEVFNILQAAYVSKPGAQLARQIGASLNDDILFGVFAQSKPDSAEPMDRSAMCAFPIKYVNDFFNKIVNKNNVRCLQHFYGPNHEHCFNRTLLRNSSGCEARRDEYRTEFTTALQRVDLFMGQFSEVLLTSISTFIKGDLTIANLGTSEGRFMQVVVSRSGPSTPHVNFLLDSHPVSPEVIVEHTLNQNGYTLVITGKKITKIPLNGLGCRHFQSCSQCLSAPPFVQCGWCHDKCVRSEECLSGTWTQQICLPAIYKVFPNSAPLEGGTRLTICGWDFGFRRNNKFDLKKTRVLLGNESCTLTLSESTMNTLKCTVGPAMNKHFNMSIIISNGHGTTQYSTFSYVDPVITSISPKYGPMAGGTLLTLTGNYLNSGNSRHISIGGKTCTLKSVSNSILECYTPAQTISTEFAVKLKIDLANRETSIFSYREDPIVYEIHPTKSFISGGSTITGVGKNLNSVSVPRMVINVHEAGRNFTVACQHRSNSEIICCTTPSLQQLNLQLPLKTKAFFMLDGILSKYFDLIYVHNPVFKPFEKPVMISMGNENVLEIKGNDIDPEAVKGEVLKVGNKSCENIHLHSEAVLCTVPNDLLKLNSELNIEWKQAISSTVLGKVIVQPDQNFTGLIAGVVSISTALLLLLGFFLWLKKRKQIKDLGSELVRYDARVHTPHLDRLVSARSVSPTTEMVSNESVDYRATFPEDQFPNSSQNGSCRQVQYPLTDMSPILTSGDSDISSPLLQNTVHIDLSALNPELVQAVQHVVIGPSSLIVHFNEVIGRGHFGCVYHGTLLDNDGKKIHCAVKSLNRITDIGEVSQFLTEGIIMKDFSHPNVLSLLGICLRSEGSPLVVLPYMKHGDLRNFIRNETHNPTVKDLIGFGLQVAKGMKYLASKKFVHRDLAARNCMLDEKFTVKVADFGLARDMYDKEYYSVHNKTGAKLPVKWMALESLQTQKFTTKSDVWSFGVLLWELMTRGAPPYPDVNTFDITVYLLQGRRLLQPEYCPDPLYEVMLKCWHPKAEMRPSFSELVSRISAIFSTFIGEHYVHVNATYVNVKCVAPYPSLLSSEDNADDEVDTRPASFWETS
Chain of Serine/threonine-protein kinase pim-2 (Homo sapiens) (Q9P1W9 whole entry, looked up): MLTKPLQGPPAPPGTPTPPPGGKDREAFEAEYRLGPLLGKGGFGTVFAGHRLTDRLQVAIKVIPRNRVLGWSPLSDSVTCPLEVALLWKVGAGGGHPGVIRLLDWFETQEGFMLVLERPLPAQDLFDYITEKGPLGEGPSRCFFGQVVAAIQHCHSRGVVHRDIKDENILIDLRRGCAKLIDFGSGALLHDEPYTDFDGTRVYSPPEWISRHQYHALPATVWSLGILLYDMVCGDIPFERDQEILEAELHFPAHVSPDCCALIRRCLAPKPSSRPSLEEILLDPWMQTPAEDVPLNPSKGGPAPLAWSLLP
Chain of Serine/threonine-protein kinase Chk1 (Homo sapiens) (O14757 whole entry): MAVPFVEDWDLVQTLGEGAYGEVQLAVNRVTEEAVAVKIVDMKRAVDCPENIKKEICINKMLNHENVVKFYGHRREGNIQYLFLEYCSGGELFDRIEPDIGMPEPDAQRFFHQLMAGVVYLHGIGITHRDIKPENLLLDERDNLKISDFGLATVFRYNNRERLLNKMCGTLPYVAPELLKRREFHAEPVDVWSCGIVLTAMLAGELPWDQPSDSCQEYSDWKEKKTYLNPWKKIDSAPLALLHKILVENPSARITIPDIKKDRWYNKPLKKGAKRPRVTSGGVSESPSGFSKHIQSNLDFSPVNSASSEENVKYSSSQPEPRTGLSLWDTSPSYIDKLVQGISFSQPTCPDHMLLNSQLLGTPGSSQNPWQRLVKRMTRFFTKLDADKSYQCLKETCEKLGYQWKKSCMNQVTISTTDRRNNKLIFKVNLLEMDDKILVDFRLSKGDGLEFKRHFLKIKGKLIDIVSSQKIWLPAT
Chain of Mitogen-activated protein kinase 3 (Homo sapiens) (P27361 whole entry): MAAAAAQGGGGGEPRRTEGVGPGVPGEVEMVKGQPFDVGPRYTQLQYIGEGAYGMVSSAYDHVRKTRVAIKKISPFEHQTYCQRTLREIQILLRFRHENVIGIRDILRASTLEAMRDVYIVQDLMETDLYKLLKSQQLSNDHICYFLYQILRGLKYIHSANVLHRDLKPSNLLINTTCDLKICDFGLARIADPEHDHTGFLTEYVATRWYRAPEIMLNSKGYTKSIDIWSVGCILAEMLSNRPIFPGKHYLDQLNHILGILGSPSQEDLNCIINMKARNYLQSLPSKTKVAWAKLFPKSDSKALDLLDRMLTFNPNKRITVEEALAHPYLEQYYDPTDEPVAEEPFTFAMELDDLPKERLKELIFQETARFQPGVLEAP
Chain of Protein kinase C zeta type (Homo sapiens) (Q05513 whole entry): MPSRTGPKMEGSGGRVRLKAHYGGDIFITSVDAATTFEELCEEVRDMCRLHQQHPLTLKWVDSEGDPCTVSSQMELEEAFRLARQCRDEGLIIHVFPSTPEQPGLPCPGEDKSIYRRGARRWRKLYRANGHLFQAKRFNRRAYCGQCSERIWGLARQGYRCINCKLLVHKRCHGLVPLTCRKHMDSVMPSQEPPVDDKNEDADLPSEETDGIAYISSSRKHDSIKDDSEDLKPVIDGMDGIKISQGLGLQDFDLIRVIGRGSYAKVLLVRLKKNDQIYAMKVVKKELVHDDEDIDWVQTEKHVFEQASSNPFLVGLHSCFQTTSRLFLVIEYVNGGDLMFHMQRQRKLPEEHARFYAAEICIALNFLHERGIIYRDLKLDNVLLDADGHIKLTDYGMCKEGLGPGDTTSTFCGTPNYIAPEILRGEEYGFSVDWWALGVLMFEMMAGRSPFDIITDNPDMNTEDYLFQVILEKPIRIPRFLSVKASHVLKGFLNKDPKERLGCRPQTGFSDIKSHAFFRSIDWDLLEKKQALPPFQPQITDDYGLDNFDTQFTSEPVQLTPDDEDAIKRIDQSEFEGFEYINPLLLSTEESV
Chain of Dual specificity mitogen-activated protein kinase kinase 1 (Homo sapiens) (Q02750 whole entry): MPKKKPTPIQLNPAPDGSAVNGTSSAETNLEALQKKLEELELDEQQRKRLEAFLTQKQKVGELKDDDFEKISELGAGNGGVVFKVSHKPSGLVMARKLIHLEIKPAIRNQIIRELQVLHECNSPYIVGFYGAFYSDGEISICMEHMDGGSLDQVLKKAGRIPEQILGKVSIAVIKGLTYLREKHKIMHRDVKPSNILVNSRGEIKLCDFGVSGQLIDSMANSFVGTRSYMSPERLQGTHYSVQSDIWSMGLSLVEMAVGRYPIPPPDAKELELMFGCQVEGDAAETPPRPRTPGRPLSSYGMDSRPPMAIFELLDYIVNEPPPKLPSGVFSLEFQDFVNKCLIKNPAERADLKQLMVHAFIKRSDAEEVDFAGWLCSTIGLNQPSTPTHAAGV
Chain of Casein kinase I isoform delta (Homo sapiens) (P48730 whole entry, looked up, canonical isoform): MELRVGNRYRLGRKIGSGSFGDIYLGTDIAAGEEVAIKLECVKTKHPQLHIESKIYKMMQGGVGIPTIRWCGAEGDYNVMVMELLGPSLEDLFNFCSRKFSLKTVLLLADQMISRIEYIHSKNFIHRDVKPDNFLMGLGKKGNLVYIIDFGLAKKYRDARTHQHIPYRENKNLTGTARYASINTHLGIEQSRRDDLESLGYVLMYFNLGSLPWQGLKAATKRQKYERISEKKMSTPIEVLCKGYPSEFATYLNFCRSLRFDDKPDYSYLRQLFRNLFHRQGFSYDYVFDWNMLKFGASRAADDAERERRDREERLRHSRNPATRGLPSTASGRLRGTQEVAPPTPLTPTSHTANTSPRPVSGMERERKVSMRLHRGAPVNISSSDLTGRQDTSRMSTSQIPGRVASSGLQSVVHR
Chain of Mitogen-activated protein kinase 1 (Homo sapiens) (P28482 whole entry): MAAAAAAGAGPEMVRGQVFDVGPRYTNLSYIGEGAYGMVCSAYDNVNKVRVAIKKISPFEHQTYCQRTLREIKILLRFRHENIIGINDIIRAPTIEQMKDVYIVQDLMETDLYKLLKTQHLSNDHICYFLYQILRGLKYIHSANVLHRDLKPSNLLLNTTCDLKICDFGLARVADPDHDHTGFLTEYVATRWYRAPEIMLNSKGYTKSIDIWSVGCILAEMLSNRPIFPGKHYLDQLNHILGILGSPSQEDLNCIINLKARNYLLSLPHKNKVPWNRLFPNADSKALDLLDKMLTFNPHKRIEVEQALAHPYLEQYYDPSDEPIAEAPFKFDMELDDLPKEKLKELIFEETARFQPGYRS

NCCN1C(=O)S/C(=C\CCC2CCCCC2)C1=O
Activity [1]: 40.2%
Activity [2]: 2.4%
viability at 10 µM [3]: 62.8%
viability at 3 µM [4]: 90.1%
viability at 3 µM [5]: 75.7%
Activity [6]: Active
inhibition [7]: 9%
inhibition [8]: 14%
inhibition [9]: -1%
inhibition [10]: -8%
inhibition [11]: 38%
inhibition [12]: 10%
inhibition [13]: 5%
inhibition [14]: -1%
inhibition [15]: 69%
inhibition [16]: 0%
inhibition [17]: -1%
inhibition [18]: 0%
inhibition [19]: 11%
inhibition [20]: 21%
inhibition [21]: -1%
inhibition [22]: -5%
inhibition [23]: 11%
inhibition [24]: -2%
inhibition [25]: 12%
inhibition [26]: 76%
inhibition [27]: Active
inhibition [28]: Active
growth inhibition (GI) [29]: Active
inhibition [30]: Active
Activity [31]: Active
Activity [32]: 23.6%
Activity [33]: 8.3%
Activity [34]: 60.5%
Activity [35]: 29.2%
inhibition [36]: 3%
